SKKanGAS inh – S. pyogenes SKKanGAS growth inhibitors in kanamycin, primary screen, streptokinase expression inhibitor project, SKKanGAS strain, BacTiter-Glo luminescence | 6 h | inhibition, % at 7.5 µM | 1.3% of 300,000 active;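 active = mean replicate score, as percent of positive control median, at least 50; inconclusive = mean below 50 but one replicate at or above 50; inactive = mean and every replicate below 50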;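 also: strain carries kanamycin resistance gene driven by streptokinase promoter and grows in 40 µg/ml kanamycin; loss of luminescence reflects streptokinase promoter inhibition or plain growth inhibition; 0% = median of DMSO wells and 100% = positive control at its reference dose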
Calb FLC – C. albicans growth inhibition with fluconazole, primary screen, CaCi-2 strain, Alamar Blue fluorescence; C. albicans CaCi-2 (fluconazole-resistant clinical isolate) + fluconazole, 48 h; growth inhibition, % (concentration not given with the values); 0.57% of 300,000 active;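 active = growth inhibition above about 58% in most replicates, limit read from the data, passing the limit was not always enough; inconclusive = exactly half the replicates above a set limit; inactive = most replicates below a set limit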;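 also: all wells also contain fluconazole at 8 µg/ml as a sub-toxic cotreatment; 0% = median of DMSO wells and 100% = median of geldanamycin control wells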
T cruzi inh – inhibitors of intracellular T. cruzi growth, primary screen, luminescence, NIH3T3 host cells; T. cruzi beta-gal in NIH3T3, 90 h; inhibition, % (test concentration not listed); 1.4% of 300,000 active; AID 1885, 2009;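 active = mean inhibition across valid replicates above about 55%, limit read from the data; inconclusive = mean below that limit but half or more replicates reach it; inactive = mean below it, under half of replicates reach it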;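 also: signal also drops with host cell toxicity which is not excluded here; 0% = plate median of DMSO wells and 100% = zero luminescence signal; higher percent means less beta-gal luminescence so fewer parasites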
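Read-out: Parasite load inhibition, % | Test system: Mouse NIH/3T3 fibroblasts infected with β-gal-expressing T. cruzi Tulahuen C4 | Amount: 5,000 cells/well | Medium: DMEM, 2% fetal bovine serum | Signal: GalScreen β-gal luminescence, detergent lysis, 60 min | Timing: 3 h attach, ≥90 h co-culture | Also added: Tulahuen C4 trypomastigotes, 5000/well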
CSC inhib – cancer stem cell viability inhibitors, primary screen, luminescence; cancer stem cell-like cells viability; inhibition, % at 7.5 µM; 1.1% of 300,000 active; AID 2717, 2010; in the data active = inhibition above about 75%; inconclusive = no clear call, values can overlap the other calls; tested in HMLE shEcad cells
Beta apoptosis – inhibitors of cytokine-induced beta cell apoptosis, primary screen, luminescence. INS-1E cytokine-induced death, ATP luminescence, 48 h; percent of positive-control rescue, neutral wells zero. protection from apoptosis, % (test concentration not listed). 0.8% of 300,000 active. AID 435005, 2010;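 active = Every replicate reaches about 75%, or at least half do and their mean reaches it too, limit read from the data; inconclusive = At least half of replicates reach the limit but their mean does not; inactive = Under half of replicates reach the limit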;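 also: 0% = cytokine-treated negative control wells and 100% = positive control rescue; higher means more ATP so stronger rescue from cytokine killing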
Mdm2 MdmX PPI – inhibitors of human Mdm2-MdmX association, primary screen, cell-based, luminescence, split luciferase, SaOS-2, uHTS | 3% of 330,000 active | SaOS-2 split-luciferase Mdm2/MdmX complementation | inhibition, % at 8 µM | AID 485346, 2010 | Protein Mdm4 (Homo sapiens) + E3 ubiquitin-protein ligase Mdm2 (Homo sapiens), …;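 active = inhibition of at least 50% at 8 µM in the primary screen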
Target sequence (O15151 whole entry, looked up): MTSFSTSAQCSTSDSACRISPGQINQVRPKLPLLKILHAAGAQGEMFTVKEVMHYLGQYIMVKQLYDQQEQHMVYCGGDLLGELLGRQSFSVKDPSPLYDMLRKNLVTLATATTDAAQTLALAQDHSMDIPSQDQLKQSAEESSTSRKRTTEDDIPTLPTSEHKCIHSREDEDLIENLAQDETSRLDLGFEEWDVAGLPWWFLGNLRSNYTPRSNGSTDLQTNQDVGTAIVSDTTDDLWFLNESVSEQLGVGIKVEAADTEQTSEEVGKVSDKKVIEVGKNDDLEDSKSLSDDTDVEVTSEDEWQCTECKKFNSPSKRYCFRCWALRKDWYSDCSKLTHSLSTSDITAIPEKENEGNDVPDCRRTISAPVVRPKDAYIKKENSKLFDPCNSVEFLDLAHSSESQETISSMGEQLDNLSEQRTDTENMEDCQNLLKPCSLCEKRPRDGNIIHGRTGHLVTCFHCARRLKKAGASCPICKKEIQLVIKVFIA
Target sequence (Q00987 whole entry, looked up): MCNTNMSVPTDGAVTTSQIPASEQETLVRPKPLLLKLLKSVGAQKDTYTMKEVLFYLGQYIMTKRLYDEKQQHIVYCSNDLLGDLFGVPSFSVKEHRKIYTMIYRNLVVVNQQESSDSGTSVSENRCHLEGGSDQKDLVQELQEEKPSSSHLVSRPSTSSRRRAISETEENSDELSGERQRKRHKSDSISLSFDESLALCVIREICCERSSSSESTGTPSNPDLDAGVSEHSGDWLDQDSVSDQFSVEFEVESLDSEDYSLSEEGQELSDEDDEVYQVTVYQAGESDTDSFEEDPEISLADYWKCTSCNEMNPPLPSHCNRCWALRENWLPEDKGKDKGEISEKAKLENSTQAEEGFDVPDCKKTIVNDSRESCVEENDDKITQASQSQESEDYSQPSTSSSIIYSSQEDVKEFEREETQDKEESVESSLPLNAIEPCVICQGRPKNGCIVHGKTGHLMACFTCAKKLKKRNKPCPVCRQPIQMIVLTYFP
Mdm2-MdmX conf – Mdm2-MdmX complex disruptors, retested hits, confirmation, luminescence, single concentration. shares compounds with Mdm2 MdmX PPI. Mdm2-MdmX binding, luminescent assay. inhibition, % at 8 µM. 55% of 10,000 active. AID 489028, 2010; in the data active = inhibition above about 40%
Full FLuc ctr – full-length luciferase signal inhibition, confirmation, counter-screen for Mdm2/MdmX interaction inhibitor project, cell-based, single concentration, SaOS-2; inhibition, % at 8 µM; 77% of 6,200 active; AID 504607, 2011; SaOS-2 full-length luciferase counterscreen, luminescence; shares compounds with Mdm2 MdmX PPI;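 active = mean inhibition at 8 µM reaching about 37%, which flags the compound as non-specific, limit read from the data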;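 also: p53-null SaOS-2 cells with luciferase driven by a doxycycline-inducible promoter; compound on cells about two nights before reading with doxycycline added after day one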
The depositor's hits bear a star; ? = inconclusive; . = no result shown. Compounds with a hit are over-represented: about 5.7% of the library has one in this group of screens.

SMILES	SKKanGAS inh	Calb FLC	T cruzi inh	CSC inhib	Beta apoptosis	Mdm2 MdmX PPI	Mdm2-MdmX conf	others
Cc1cc(OCc2cc(C(=O)N3CCN(CC4CC4)CC3)no2)cc(C)c1Cl	1	-8	20	31	0	13	.
Cc1cc(/C=N/NC(=O)c2cccc([N+](=O)[O-])c2)c(C)n1-c1ccc(Cl)cc1Cl	5	1	3	10	1	50*	35
COc1ccc(/C=C/c2nc(N)nc(-c3ccccc3O)n2)cc1OC	44	1	67*	42	17	61*	44*	Full FLuc ctr=84*
Cc1cc(Cl)ccc1OCC(=O)Nc1cccnc1	-5	-5	-11	-9	-9	-9	.
CCCCc1cc(=O)oc2cc(OCC(=O)NC3CCN(Cc4ccccc4)CC3)ccc12	-10	3	41	20	7	34	.
COc1ccc(C(=O)c2cc([N+](=O)[O-])ccc2N2CCCC2)cc1	1	-4	-7	-12	1	50*	64*	Full FLuc ctr=53*
O=C(Nc1ccc(Cl)cc1)Nc1csc([N+](=O)[O-])c1	3	-13	30	36	80*	94*	76*	Full FLuc ctr=31
COc1ccc(OCC(=O)Nc2ccc(N3CCOCC3)c(Cl)c2)cc1	6	.	-4	1	-1	-13	.
Clc1ccc(-c2csc(=Nc3cccnc3)n2CCCn2ccnc2)cc1Cl	-3	2	57*	9	23	66*	36	Full FLuc ctr=55*
CCCCCn1c2c(c(=N)c3ccccc31)CCC2	1	-4	59*	12	23	60*	31
Cc1cc(=O)oc2cc(OCC(=O)N3c4ccccc4CC3C)ccc12 (stereo not drawn)	-5	-6	-11	.	9	51*	62*	Full FLuc ctr=46*
COC(=O)c1cc(S(=O)(=O)Nc2cccc(C)c2C)cn1C	0	3	-6	1	-6	23	.
Cc1cc(C(=O)CCC(=O)NCC2COc3ccccc3O2)c(C)s1 (stereo not drawn)	26	11	-1	.	1	5	.
Clc1ccc(Cn2cc(/C=N/n3cnnc3)c3ccccc32)c(Cl)c1	42	?	20	25	-5	57*	0
Cc1ccc(OC(C)C(=O)Nc2ccccc2C(=O)N2CCN(C)CC2)cc1 (stereo not drawn)	0	0	-11	-8	-5	-22	.
COC(=O)N1C(=O)[C@](c2ccccc2)(C2CCCC2)N1C(=O)OC	0	3	0	15	1	43	.
CC(Nc1cccc(C(=O)NC2CC2)c1)c1nnc(-c2ccccc2)o1 (stereo not drawn)	.	.	.	-6	3	35	.
Cc1[nH]nc(-c2ccc(OCc3cnn(-c4ccccc4)c3)c(C)c2O)c1Oc1ccccc1	16	-5	12	9	7	56*	51*	Full FLuc ctr=53*
CC(=O)NCCc1ccc(C(=O)COC(=O)C2CCCCC2)cc1	.	.	.	-14	-2	43	.
Cc1cc(C)cc(C(=O)NC(=S)Nc2ccc3c(c2)OCCO3)c1	-5	19	-7	7	-2	-88	.
C=CCn1c(SCC(=O)Nc2cc(C)on2)nc2sc3c(c2c1=O)CCCC3	.	.	.	.	13	61*	33
CO/N=C/C(=N\Nc1ccc(C)cc1)C(=O)c1ccc(OC)cc1	11	-9	35	73	20	55*	58*	Full FLuc ctr=65*
